High-throughput results: PubChem, several laboratories
The list is not random: actives were taken first. Their share in the collection is about 3.9%.
TAAR1 antagonist: antagonists of human TAAR1 | inhibition, % at 3 µM | AID 624466 | 360,000 tested, 1.5% active | CHO RD-HGA16 TAAR1, Fluo-8 calcium fluorescence, antagonist;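 active = inhibition above a per-plate cutoff, the mean inhibition of test compounds on that plate plus 3 SD, cut at about 49% in these data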
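Assay system: CHO-derived RD-HGA16 cells stably expressing human TAAR1 plus Gα16. Timing: 140 s kinetic read after compound, 140 s after agonist. Technique: kinetic Fluo-8 calcium fluorescence measurement. Measure: % inhibition of agonist calcium response.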
ANO1 block: inhibitors of mouse TMEM16A calcium-activated chloride channel; Q8BHY3; 310,000 tested, 1.2% active; HEK293 TMEM16A/YFP iodide influx fluorescence, ionomycin; normalized B-score (activity score, 25-100; higher = stronger inhibition) at 10 µM;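 active = ratio plate-corrected score three or more library SD toward inhibition, starting fluorescence score within five deviations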;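 also: score derived from kinetic fluorescence span divided by baseline fluorescence per well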
TAAR1 agonist: agonists of human TAAR1; CHO RD-HGA16 TAAR1, Fluo-8 calcium fluorescence; vehicle wells 0%, saturating PEA agonist 100%; 360,000 tested, 0.99% active; AID 624467; activation, % at 3 µM; Q96RJ0;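 active = activation above the mean activation of all test compounds in the run plus 3 SD, cut at about 38% in these data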
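Test system: RD-HGA16 (CHO) cells co-expressing Gα16 and hTAAR1 / Benchmarks: DMSO vehicle as 0%, PEA at EC100 as 100% / Repeats: no replicates (n 1) / Measure: % activation from peak over basal fluorescence ratio, DMSO-to-PEA scaled / Timing: 17-24 h plating, Fluo-8 75 min 37 °C, 30 min RT / Technique: kinetic Fluo-8 calcium fluorescence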
CRFBP-R2 agonist: agonists of human CRF-binding protein/CRF-R2 receptor complex; HEK293 CRF-R2/CRF-BP, calcium dye fluorescence (FLIPR); percent of saturating CRF peptide response; activation, % at 13.2 µM; 350,000 tested, 0.46% active; AID 588473;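 active = activation of at least 50%, plus an integration ratio under a set limit after plate pattern correction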
ANO1 activ: activates or potentiates the mouse TMEM16A chloride channel | HEK293 TMEM16A/YFP-H148Q/I152L, iodide quench fluorescence; hits give low values | AID 623877 | B-score at 10 µM | 340,000 tested, 0.3% active;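 active = fluorescence-ratio B-score plate-corrected deviation score at least 3 library SD below zero, with starting fluorescence score within 5 deviations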;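 also: channel opened by trigger with iodide after compound preincubation; score built on the fluorescence ratio of max minus min over baseline; more negative score means more quench and so TMEM16A activation or potentiation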
CRFBP-R2 block: CRF-BP/CRF-R2 complex antagonism; HEK293 CRF-R2/CRF-BP, CRF-induced calcium fluorescence; inhibition, % at 11.8 µM; 350,000 tested, 0.59% active; AID 588475;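 active = inhibition of the ligand-induced calcium signal above about 50% at the single tested concentration, limit read from the data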
TMEM16A reconf: TMEM16A (mouse) chloride channel inhibition, re-confirmation; shares compounds with ANO1 block; AID 652189; HEK293 TMEM16A/YFP-H148Q, iodide quench fluorescence; ionomycin added to raise cell calcium; 2,300 tested, 39% active; inhibition, % at 10 µM;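 active = mean duplicate percent inhibition, scaled so buffer wells are 0 and the reference blocker 100, over three buffer SD above buffer mean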
HEK293 Ca mobil: counter-screen for TMEM16A inhibitors: effect on calcium mobilization; calcium response (% of ionomycin), % at 10 µM; 2,300 tested, 2% active; shares compounds with ANO1 block; TMEM16A/YFP HEK293, Fluo4 calcium mobilization;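 active = duplicate-averaged calcium signal over 20% of the ionomycin maximum, relative to buffer baseline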;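 also: each well's signal is peak minus trough fluorescence divided by its pre-addition baseline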
Parental YFP cnt: parental YFP-HEK293 iodide quench counter-screen activity; shares compounds with ANO1 block; ionomycin; YFP ratio F(max-min)/F0 at 10 µM; 2,300 tested, under 10 active; AID 652233;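 active = yellow fluorescent protein signal ratio exceeding the buffer control mean by over 5 SD of those controls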;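 also: ratio is mean of duplicate wells from kinetic YFP trace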
ClC-1 inh: blocks the rat ClC-1 voltage-dependent chloride channel; AID 652236; ratio percent, % at 10 µM; CHO ClC-1-YFP, iodide influx fluorescence quench; iodide control reads 0, buffer control 100; shares compounds with ANO1 block; 2,300 tested, under 10 active;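 active = duplicate-mean ratio percent above the mean of iodide-only control wells, which defines zero, plus 5 of their SD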;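 also: higher percent means stronger block of ClC-1 iodide influx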
Target sequence (P35524 whole entry, looked up): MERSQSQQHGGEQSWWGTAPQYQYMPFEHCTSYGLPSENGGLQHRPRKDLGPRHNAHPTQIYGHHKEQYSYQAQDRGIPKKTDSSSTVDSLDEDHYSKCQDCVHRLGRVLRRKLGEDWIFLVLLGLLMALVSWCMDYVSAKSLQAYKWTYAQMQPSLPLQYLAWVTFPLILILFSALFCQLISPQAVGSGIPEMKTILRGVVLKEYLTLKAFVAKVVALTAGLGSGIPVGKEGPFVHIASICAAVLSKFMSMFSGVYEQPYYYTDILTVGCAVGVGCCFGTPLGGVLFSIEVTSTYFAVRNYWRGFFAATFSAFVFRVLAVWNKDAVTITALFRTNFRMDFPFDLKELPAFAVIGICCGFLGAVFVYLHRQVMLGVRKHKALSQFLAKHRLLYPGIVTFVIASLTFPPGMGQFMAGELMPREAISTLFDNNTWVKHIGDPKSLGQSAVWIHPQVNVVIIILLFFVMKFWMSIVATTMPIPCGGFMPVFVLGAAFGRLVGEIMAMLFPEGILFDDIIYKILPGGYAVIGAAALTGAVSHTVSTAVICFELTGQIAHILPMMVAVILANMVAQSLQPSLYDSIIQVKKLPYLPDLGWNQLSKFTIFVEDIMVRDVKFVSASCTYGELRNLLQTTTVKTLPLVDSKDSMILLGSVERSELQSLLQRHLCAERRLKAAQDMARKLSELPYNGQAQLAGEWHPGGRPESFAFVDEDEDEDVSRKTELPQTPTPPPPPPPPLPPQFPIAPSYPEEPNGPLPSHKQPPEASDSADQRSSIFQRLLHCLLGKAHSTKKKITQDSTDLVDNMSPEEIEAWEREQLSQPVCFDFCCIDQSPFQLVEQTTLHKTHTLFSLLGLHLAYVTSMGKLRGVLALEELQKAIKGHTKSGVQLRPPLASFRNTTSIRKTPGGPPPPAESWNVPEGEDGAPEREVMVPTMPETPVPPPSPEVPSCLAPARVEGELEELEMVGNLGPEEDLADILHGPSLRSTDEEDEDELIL
TAAR1 nonsel count: nonselective antagonism, TAAR1 counter-screen; shares compounds with TAAR1 antagonist; counterscreen cell line, calcium fluorescence, antagonist mode; inhibition, % at 3 µM; 2,400 tested, 77% active; AID 651780; in the data active = inhibition above about 22%;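 also: CHO-Ga16 host cells stimulated with ATP at an EC80 level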
TAAR1 antag conf: confirmation of human TAAR1 antagonists. shares compounds with TAAR1 antagonist. TAAR1-expressing cells, fluorescence antagonist read-out. inhibition, % at 3 µM. 2,400 tested, 40% active. AID 651785; in the data active = inhibition above about 49%;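 also: CHO-Ga16 host cells challenged with agonist PEA near its EC80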
Ga16 ag counter-1: nonselective Ga16 agonism, counter-screen. AID 651953. Ga16-expressing cells, calcium fluorescence, agonist counterscreen. 2,400 tested, 18% active. activation, % at 3 µM. shares compounds with TAAR1 antagonist; in the data active = activation above about 12%
TAAR1 ag count: TAAR1 agonism, antagonist counter-screen | shares compounds with TAAR1 antagonist | hTAAR1 cell line, fluorescence activation, agonist mode | activation, % at 3 µM | 2,400 tested, 2% active | AID 651955; in the data active = activation above about 37%;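 also: CHO cells stably expressing TAAR1 with calcium dye readout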
TAAR1 ag confirm: human TAAR1 agonism, confirmed. shares compounds with TAAR1 agonist. CHO RD-HGA16 TAAR1, Fluo-8 calcium fluorescence; scaled: DMSO 0%, maximal phenethylamine 100%. activation, % at 3 µM. 2,400 tested, 82% active;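 active = activation above a cutoff set at the run's mean compound activation plus 3 SD, cut at about 39% in these data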
Ga16 ag counter-2: counter-screen for TAAR1 agonists: nonselective agonists in parental cells; shares compounds with TAAR1 agonist; CHO-Ga16 parental, Fluo-8 calcium fluorescence; normalized to maximal ATP response, DMSO zero; activation, % at 3 µM; 2,400 tested, 50% active;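 active = activation above the run cutoff, the mean activation over all tested wells plus 3 SD, cut at about 12% in these data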
TAAR1 desens: human TAAR1 agonist that also desensitizes the receptor; shares compounds with TAAR1 agonist; CHO RD-HGA16 hTAAR1, Fluo-8 calcium, beta-PEA response inhibition; 2,400 tested, 46% active; inhibition, % at 3 µM;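 active = inhibition above the run cutoff, the mean inhibition of all test compounds plus 3 SD, cut at about 49% in these data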;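 also: beta-PEA stimulus applied at its EC80; loss of beta-PEA calcium signal after compound pretreatment read as receptor desensitization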
Ga16 nonsel ant: counter-screen for TAAR1 agonists: nonselective Ga16 antagonists; shares compounds with TAAR1 agonist; CHO-Ga16 ATP-induced calcium, Fluo-8 fluorescence; inhibition, % at 3 µM; 2,400 tested, 39% active;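 active = inhibition above the plate's mean compound inhibition plus 3 SD, computed per plate, cut at about 22% in these data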
A number is an active result; 0 = inactive; - = not tested or not shown.

SMILES	TAAR1 antagonist	ANO1 block	TAAR1 agonist	CRFBP-R2 agonist	ANO1 activ	CRFBP-R2 block	TAAR1 nonsel count	TAAR1 antag conf	Ga16 ag counter-1	TAAR1 ag count	others
Cc1ccc(C)c(S(=O)(=O)N2CCCC2CNC(=O)C(=O)NCc2ccccn2)c1 (stereo unspecified)	0	0	0	0	0	0	-	-	-	-
COc1cc(NC(=O)c2ccccc2OCc2ccccc2)cc(OC)c1OC	61	0	0	0	0	0	0	0	0	0
CCn1c(SCC(=O)c2ccc3c(c2)OCCO3)nnc1C(C)C	0	0	0	0	0	0	-	-	-	-	TMEM16A reconf=0;HEK293 Ca mobil=0;Parental YFP cnt=0;ClC-1 inh=0
Cc1cc(C)cc(-n2c(C)cc(/C=N/NC(=O)CSc3ncccn3)c2C)c1	0	25	45	0	0	0	-	-	-	-	TMEM16A reconf=0;HEK293 Ca mobil=0;Parental YFP cnt=0;ClC-1 inh=0;TAAR1 ag confirm=50;Ga16 ag counter-2=32;TAAR1 desens=55;Ga16 nonsel ant=33
O=C(CSc1ccc([N+](=O)[O-])cc1)NCC1CCCCC1	105	0	0	0	0	0	0	0	0	0
Cc1cccc(NC(=O)c2cc(-c3cc(C)ccc3O)n[nH]2)c1	0	0	0	0	0	0	-	-	-	-
CN(C1CC(C)(C)NC(C)(C)C1)S(=O)(=O)CC12CCC(CC1=O)C2(C)C (stereo unspecified)	0	0	0	0	0	0	-	-	-	-
CC1=CC(C)(C)N2C(=O)C3(SCC(=O)N3c3ccc(F)cc3)c3cc(C)cc1c32 (stereo unspecified)	0	100	54	0	0	0	-	-	-	-	TMEM16A reconf=20%;HEK293 Ca mobil=0;Parental YFP cnt=0;ClC-1 inh=0;TAAR1 ag confirm=39;Ga16 ag counter-2=25;TAAR1 desens=0;Ga16 nonsel ant=28
COc1ccc(OC/C(O)=C(\C#N)c2nc3ccccc3[nH]2)cc1	0	0	0	0	0	0	-	-	-	-
Cc1cc(Nc2ccccc2)nc(NCc2ccccc2)n1	0	100	56	0	0	0	-	-	-	-	TMEM16A reconf=0;HEK293 Ca mobil=0;Parental YFP cnt=0;ClC-1 inh=0;TAAR1 ag confirm=76;Ga16 ag counter-2=36;TAAR1 desens=53;Ga16 nonsel ant=37
COc1cc(C(=O)Nc2nc(-c3cccs3)cs2)cc(OC)c1OC	83	0	0	0	0	0	45	62	16	0
COc1cc(Nc2ccccn2)cc(C(=O)Nc2cccc(C(F)(F)F)c2)c1	54	0	0	0	0	0	34	0	0	0
CC(O)[C@H](NC(=O)C1(c2ccccc2)CCN(C(=O)OC(C)(C)C)CC1)C(=O)O (stereo partly specified)	0	0	0	0	0	0	-	-	-	-
COC(=O)c1cccc(C#CC(NP(=O)(c2ccccc2)c2ccccc2)c2ccccc2)c1 (stereo unspecified)	72	0	0	0	0	0	28	0	0	0
COc1ccc(/C=N/Nc2nnc(Cc3ccccc3)c(=O)[nH]2)cc1	0	0	0	0	0	0	-	-	-	-	TMEM16A reconf=0;HEK293 Ca mobil=0;Parental YFP cnt=0;ClC-1 inh=0
CCn1c(=O)c(C(=O)NNC(=O)c2ccccc2F)c(O)c2ccccc21	52	25	102	100	0	0	-	-	-	-	TMEM16A reconf=22%;HEK293 Ca mobil=48%;Parental YFP cnt=0;ClC-1 inh=0;TAAR1 ag confirm=99;Ga16 ag counter-2=89;TAAR1 desens=56;Ga16 nonsel ant=60
CCOCCCn1c(SCc2nc3ccccc3s2)nc2ccccc2c1=O	49	0	0	51	0	0	0	0	0	0
NS(=O)(=O)c1ccc(CCNC(=O)c2ccncc2)cc1	0	0	0	0	0	0	-	-	-	-
Cc1ccc(S(=O)(=O)Nc2ccc(C(=O)N3CCCC3)cc2)cc1	0	0	0	0	0	0	-	-	-	-
O=C(N/N=C/c1cccc(OC(=O)c2ccccc2Cl)c1)c1cccnc1	54	0	0	0	0	0	0	0	0	0
CCN(CCNCC(O)COc1ccccc1C(C)C)c1cccc(C)c1 (stereo unspecified)	0	0	73	0	0	0	-	-	-	-	TMEM16A reconf=34%;HEK293 Ca mobil=0;Parental YFP cnt=0;ClC-1 inh=0;TAAR1 ag confirm=79;Ga16 ag counter-2=20;TAAR1 desens=58;Ga16 nonsel ant=39
O=C(c1ccc(Br)o1)N(Cc1ccccc1)Cc1ccccc1	50	0	0	0	0	0	0	0	0	0
O=C(N[C@@H](Cc1ccccc1)C(=O)N1CCC2(CC1)NCCc1[nH]cnc12)c1cccc(F)c1	0	0	0	0	0	0	-	-	-	-
Cc1cc(C)n2c(Nc3ccc4c(c3)OCCO4)c(-c3ccc(C)o3)nc2n1	0	0	0	0	0	0	-	-	-	-	TMEM16A reconf=0;HEK293 Ca mobil=0;Parental YFP cnt=0;ClC-1 inh=0
CCS(=O)(=O)c1nc(S(=O)(=O)c2ccc(C)cc2)c(N2CCC(O)CC2)s1	0	0	0	0	0	0	-	-	-	-
Cc1sc2ncnc(N3CCC(C(=O)N(C)CC(=O)Nc4cccc(F)c4)CC3)c2c1C	68	-	0	0	-	0	32	55	13	0
Cn1cnnc1SCC(=O)Nc1ccccc1Oc1ccccc1	0	0	0	0	0	0	-	-	-	-
